The values that follow come from publication PMC11568772 (Drug Design, Development and Therapy, 2024).

The subject of assay [1] is VEGF-induced proliferation. The note with it: read-out: IC50 VEGF-induced proliferation; cited from earlier work.
Assay [2] relates to MCF-7 cells. The assay is described as follows: Annexin V-FITC/PI apoptosis assay. It counts as cell-based, human. To be noted: MCF-7, 24 hours of incubation. A digest of the protocol: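 MCF-7 cells were treated with test compound for 24 h, with DMSO as control. 1–5×10^5 cells were pelleted by centrifugation and resuspended in binding buffer. They were stained with Annexin V-FITC and PI for 5 min at room temperature in the dark, then analysed by flow cytometry. Quadrants: Q1 necrotic, Q2 late apoptotic, Q3 live, Q4 early apoptotic.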

For a further assay, the target named is VEGFR-2 enzyme (Homo sapiens, UniProt P35968). The assay is described as follows: VEGFR-2 kinase inhibitory assay. Type of assay: biochemical.
Sequence of VEGFR-2 enzyme (P35968 20-1356): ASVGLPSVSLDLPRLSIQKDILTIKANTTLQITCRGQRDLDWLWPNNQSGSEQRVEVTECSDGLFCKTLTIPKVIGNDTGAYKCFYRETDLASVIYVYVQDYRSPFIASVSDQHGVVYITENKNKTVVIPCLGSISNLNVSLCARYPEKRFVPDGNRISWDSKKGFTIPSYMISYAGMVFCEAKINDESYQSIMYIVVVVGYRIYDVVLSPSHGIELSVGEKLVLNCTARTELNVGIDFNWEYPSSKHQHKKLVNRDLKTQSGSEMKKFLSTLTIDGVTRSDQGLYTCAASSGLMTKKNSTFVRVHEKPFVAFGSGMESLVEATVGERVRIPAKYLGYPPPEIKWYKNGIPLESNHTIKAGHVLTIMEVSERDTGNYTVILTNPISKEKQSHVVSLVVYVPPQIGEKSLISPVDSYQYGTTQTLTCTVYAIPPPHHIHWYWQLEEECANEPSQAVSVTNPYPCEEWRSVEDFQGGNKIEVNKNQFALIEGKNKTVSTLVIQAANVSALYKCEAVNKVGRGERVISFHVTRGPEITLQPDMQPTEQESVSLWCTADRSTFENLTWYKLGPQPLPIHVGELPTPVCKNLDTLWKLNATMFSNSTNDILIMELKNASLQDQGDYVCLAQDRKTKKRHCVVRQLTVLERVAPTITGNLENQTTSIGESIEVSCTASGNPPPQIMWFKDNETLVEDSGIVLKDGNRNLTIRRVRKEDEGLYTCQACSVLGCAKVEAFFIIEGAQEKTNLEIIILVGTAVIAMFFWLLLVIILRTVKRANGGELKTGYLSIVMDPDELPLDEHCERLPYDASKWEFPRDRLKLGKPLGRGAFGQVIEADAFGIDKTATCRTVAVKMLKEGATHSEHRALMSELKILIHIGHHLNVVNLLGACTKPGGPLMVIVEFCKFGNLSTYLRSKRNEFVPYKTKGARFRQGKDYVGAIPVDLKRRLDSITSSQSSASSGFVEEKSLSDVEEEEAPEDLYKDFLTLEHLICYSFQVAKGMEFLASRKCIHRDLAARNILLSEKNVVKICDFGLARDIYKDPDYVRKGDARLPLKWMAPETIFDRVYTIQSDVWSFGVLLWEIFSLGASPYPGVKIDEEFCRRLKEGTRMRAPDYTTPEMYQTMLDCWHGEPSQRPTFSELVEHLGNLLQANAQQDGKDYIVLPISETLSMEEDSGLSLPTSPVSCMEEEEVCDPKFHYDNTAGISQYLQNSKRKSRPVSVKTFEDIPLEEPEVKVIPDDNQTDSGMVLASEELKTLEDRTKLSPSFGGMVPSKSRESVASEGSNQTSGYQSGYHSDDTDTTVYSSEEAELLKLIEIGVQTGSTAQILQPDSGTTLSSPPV
Assay [3] concerns human cervical (Hela) carcinoma cell line. The assay is described as follows: MTT cytotoxicity, Hela. Type of assay: cell-based. The note with it: 24 h, read-out: IC50 Hela. The method in brief:
(§1)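 Cells were grown in medium with 10% FBS, penicillin/streptomycin, 37°C, 5% CO2, then seeded at 1.0×10^4 cells/well and held 48 h. Test compound was added at 1.56, 3.125, 6.25, 12.5, 25, 50 and 100, for 24 h. MTT (5 mg/mL stock) was added for 4 h, formazan dissolved in DMSO and A570 read. Viability was taken relative to untreated wells. IC50 came from a Boltzmann sigmoidal fit, in triplicate, mean ± SD.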

The subject of assay [4] is WI-38 normal fibroblast cells. The assay can be described thus: MTT cytotoxicity towards normal human cells WI-38. The note with it: WI-38, 24 h, read-out: IC50 WI-38. It counts as cell-based.
Assay [5] deals with HCT-116, HePG-2, HeLa and MCF-7 cells. The assay can be described thus: MTT cytotoxicity summarised over the 4 cancer cell lines. It counts as cell-based. The note with it: Homo sapiens, read-out: IC50 range of one compound over the cancer cell lines. The method in brief: as §1
Assay [6] has as its system breast cancer (MCF-7) cell line. The assay is described as follows: MTT cytotoxicity, MCF-7. The note with it: Homo sapiens, MCF7, 24 h, read-out: IC50 MCF-7. It counts as cell-based. A digest of the protocol:
as §1

Assay [7] relates to colorectal (HCT116) carcinoma cell line. The assay is described as follows: MTT cytotoxicity, HCT-116. It counts as cell-based. The note with it: Homo sapiens, HCT-116, 24 h, read-out: IC50 HCT-116.
In assay [8] the test system is hepatocellular (HePG2) carcinoma cell line. The assay is described as follows: MTT cytotoxicity, HePG-2. Type of assay: cell-based. The note with it: Homo sapiens, HepG2, 24 h, read-out: IC50 HePG-2.
For assay [9], the system named is MCF-7 cells. The assay is described as follows: Cell cycle analysis by PI staining and flow cytometry. It counts as cell-based, human. The note with it: MCF-7, 24 h at IC50 of the compound. In general terms: In flow cytometry, cells or beads pass a laser one at a time.
Assay [10] has as its system prostate cancer PC3 cell line. To be noted: read-out: IC50 PC3 cell line; cited from earlier work.
The next assay concerns VEGFR-2. To be noted: read-out: IC50 VEGFR-2; reference medicine pazopanib; cited from earlier work.

A value given as a limit tells only on which side of the number the result lay.

For `COc1cc2c(Oc3ccc4[nH]c(C)cc4c3F)ncnc2cc1OCCCN1CCCC1` [Cediranib], the IC50 in [1] was under 0.001 µM.
The inhibition is the change of the read-out against control, counted positive when it falls. `O=C(NCCSc1nc2cc(Cl)ccc2c(=O)n1-c1ccccc1)NCc1ccc(Cl)cc1` [Compound 5p, 1-(2-((7-Chloro-4-Oxo-3-Phenyl-3,4-Dihydroquinazolin-2-Yl)thio)ethyl)-3-(4-Chlorobenzyl)urea]: the “necrosis (Q1)” value with MCF-7 cells [2] is on record as 4.23%. Moreover, the “late apoptosis (Q2)” value in the assay with MCF-7 cells [2] (control 0.27%) was 12.51%. In addition, the “early apoptosis (Q4)” value in the assay on MCF-7 cells [2] (control 0.61%) is 26.11%. The compound also showed a total apoptosis with MCF-7 cells [2] (control 2.29%) of 42.85%. Besides, the IC50 against VEGFR-2 enzyme is 0.117 µM; in assay [3], 14.3 ± 1.2 µM; in assay [4] it was 56.9 ± 3.3 µM; in [5], 7.99 to 14.3 µM; in [6], 7.99 ± 0.5 µM; in assay [7], 8.32 ± 0.7 µM. Also, the IC50 in assay [8] was 9.72 ± 0.7 µM. On VEGFR-2 enzyme (read-out: % Inhibition 0.01 μM, VEGFR-2 enzyme, 0.01 μM), the inhibition at 0.01 µM stood at 31.4%. For the same compound, the inhibition at 0.1 µM on VEGFR-2 enzyme (read-out: % Inhibition 0.1 μM, VEGFR-2 enzyme, 0.1 μM) is 44.4%. In addition, at VEGFR-2 enzyme (read-out: % Inhibition 1 μM, VEGFR-2 enzyme, 1 μM), the inhibition at 1 µM was determined as 70.5%. Moreover, at VEGFR-2 enzyme (read-out: % Inhibition 10 μM, VEGFR-2 enzyme, 10 μM), the inhibition at 10 µM is 88.3%. The inhibition at 100 µM on VEGFR-2 enzyme (read-out: % Inhibition 100 μM, VEGFR-2 enzyme, 100 μM) turned out to be 93.5%. The “Cell Cycle Distribution (%) G2-M” value with MCF-7 cells [9] (DMSO control 16.75) came out at 7.82%. For the same compound, the “Cell Cycle Distribution (%) S” value in the assay on MCF-7 cells [9] (DMSO control 29.16) came to 35.02%. Further, the “Cell Cycle Distribution (%) G0-G1” value in the assay on MCF-7 cells [9] (DMSO control 54.09) was determined as 57.16%.
`CNC(=O)c1cc(Oc2ccc(NC(=O)Nc3ccc(Cl)c(C(F)(F)F)c3)cc2)ccn1` [SOR, Sorafenib, reference compound]: the IC50 is 4.17 ± 0.2 µM in assay [6] and 17.3 µM in assay [10].
For `Cc1ccc(Nc2nccc(N(C)c3ccc4c(C)n(C)nc4c3)n2)cc1S(N)(=O)=O` [pazopanib], in the assay with VEGFR-2, the IC50 was […].
